The results in this text go back to the RNAGym collection of RNA variant scans (doi:10.1126/science.aae0568).

First the molecules themselves.
B1: tRNA (parent)
chain: GUUCCGUUGGCGUAAUGGUAACGCGUCUCCCUCCUAAGGAGAAGACUGCGGGUUCGAGUCCCGUACGGAACG

Fewer inactive variants are shown than the library holds.

The data set covers variants of B1. The data set is described as follows: yeast fitness relative to wild type (ratio to wild type); higher = fitter; tRNA-Arg(CCU), competitive growth, 37 C, YPD. Put shortly:
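Start and end populations of a pooled competition were compared by 100-nucleotide paired-end sequencing of gene amplicons. The Saccharomyces cerevisiae strains carried tRNA-Arg(CCU) gene variants at the native genomic locus, synthesised with a 3% per-site mutation rate at 69 sites, and competed in YPD at 37°C for 24 hours in six parallel replicates. Darwinian fitness relative to wild type was based on the change in genotype frequencies. Genotypes required ≥ 100 starting reads, and estimates < 0.5 were set to 0.5.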
Take A42U G63A G68C: the yeast fitness amounted to 0.544.
As to A45C G51C U64C, the yeast fitness is no more than 0.5.
In the case of G44C A45G G67A, the yeast fitness turned out to be 0.695.
A43G U54C: the yeast fitness was found to be 0.905.
For the variant G44C G50A A69U, the yeast fitness was determined as 0.63.
With G44A A57G G58A, the yeast fitness was determined as 0.695.
For A43C C49G C61A, the yeast fitness stood at 0.702.
Under A43G U59C A70C stands 0.658; under A45C C55G, 0.528; under A43U A65U C66A, no more than 0.5.
The same measure for A43C G67U: 0.849.
On to A43U A69U, for which the yeast fitness turned out to be 0.904.
As to A43C A70C, the yeast fitness came to 0.897.
In the case of G44C C60G A65G, the yeast fitness is 0.617.
Under A43U U47A stands 0.799; under A43U U53A, 0.666.
Under A43U U53C stands 0.854; under A43U G50A A57G, no more than 0.5; under A43U A70U, 1.06.
Consider A45C C49G G58C, for which the yeast fitness was no more than 0.5.
Consider A43G U47A C55A, for which the yeast fitness is no more than 0.5.
Turning to G44C C60G, the yeast fitness came out at 0.59.
Take G44C A57U: the yeast fitness is 0.554.
As to A45G C49A C62A, the yeast fitness was no more than 0.5.
For A42U A43G, the yeast fitness was found to be 0.88.
The same measure for A43C C46A G67A: 0.538; for A42U A57G: 0.905.
The same measure for A42U A57C: 0.681.
Regarding A42U G48A A65U, the yeast fitness is 0.706.
For A43G G58C C62U, the yeast fitness amounted to 0.537.
As for A42U A69G, the yeast fitness stood at 1.11.
As to A42U A69C, the yeast fitness came out at 0.959.
For G44C A69G, the yeast fitness amounted to 1.04.
Turning to A43U C60G A70C, the yeast fitness was determined as 0.599.
For the variant A45C G52A A69C, the yeast fitness is 0.568.
Take A43G C61A G67A: the yeast fitness was no more than 0.5.
As for A45C G58C, the yeast fitness is 1.06.
For A45C G58A, the yeast fitness was 0.977.
The same measure for A45C U53C: 0.823; for A45C U53A: 0.727; for A42U G50A A65C: no more than 0.5.
As for A45C G63A, the yeast fitness turned out to be 0.85.
A43G A57C: the yeast fitness was 0.525.
As for A43G A57C A65U, the yeast fitness was 0.511.
The same measure for G44C C61A C66U: 0.824.
With G44C G56A A57G, the yeast fitness worked out at 0.543.
On to A43C G48C, for which the yeast fitness was 0.933.
In the case of A43C C46U G56C, the yeast fitness came out at 0.506.
Under A43U C46G U54A G63A stands 0.726; under A45C C60U A70G, 0.683; under G44C G68A, 0.937.
Consider A43G C49U C60A C62A, for which the yeast fitness was no more than 0.5.
Consider G44C U54C U64A G68A, for which the yeast fitness was no more than 0.5.
For A43U C62G, the yeast fitness is 0.805.
On to A43U C62U, for which the yeast fitness stood at 1.01.
For the variant A43G G50A G68U, the yeast fitness was no more than 0.5.
In the case of A43G G63U U64A, the yeast fitness came out at 0.567.
The same measure for A45C U64C A65C: 0.965; for G44C U54A C61A: 0.561.
For A43C G52A C55U C60A, the yeast fitness was no more than 0.5.
G44C U54C C66U: the yeast fitness was determined as 0.601.
On to A45C G52A U53C G58A C62G, for which the yeast fitness is no more than 0.5.
Regarding A42G U59C C61U, the yeast fitness amounted to 0.502.
For G44A C46U C62U, the yeast fitness is 0.723.
On to G44A C49G, for which the yeast fitness stood at 0.714.
As for A43C A65G, the yeast fitness came to 0.95.
On to A43C A65U, for which the yeast fitness was 0.753.
Under A43G C46G G56C stands no more than 0.5.
Regarding A43G C55U C66G, the yeast fitness was determined as 0.626.
Consider A42U G51C, for which the yeast fitness was determined as 0.567.
Under A43U U47G U53G A69U stands no more than 0.5.
As to A43U C46A A69C, the yeast fitness worked out at 0.734.
With A42U A57C A65U, the yeast fitness turned out to be 0.589.
For the variant A43C A57C A69U, the yeast fitness is no more than 0.5.
On to A43C U59C, for which the yeast fitness stood at 0.828.
With A45C G48C G50A U53C C66A, the yeast fitness is no more than 0.5.
In the case of G44C C55U, the yeast fitness is 0.731.
In the case of A42U G58A, the yeast fitness stood at 0.939.
In the case of A42U G58C, the yeast fitness turned out to be 0.924.
Turning to A43G A69C, the yeast fitness stood at 0.935.
Under G44A A45G G51C C66U A69C stands 0.576; under A43C U47A G58C, 0.689; under G44C G52A, 0.833.
Take A42U A65G C66G G68A: the yeast fitness was determined as 0.551.
As for A42U G48C C61A, the yeast fitness turned out to be 0.643.
The same measure for G44C G58C C66U: 0.653; for G44A G63C: 0.826.
As to G44A G63A, the yeast fitness was found to be 0.97.
With G44C A65G A70C, the yeast fitness is 0.682.
Turning to G44A C55G, the yeast fitness stood at 0.558.
The same measure for G44C C62U: 0.902.
In the case of G44A G56C C62U, the yeast fitness amounted to 0.695.
In the case of A42U G48A, the yeast fitness was found to be 0.895.
For the variant A43C A45G A69C, the yeast fitness came out at 0.643.
On to A42U C49U G50A, for which the yeast fitness was determined as 0.651.
Under A43U G52C stands 0.6; under A43U G52A, 0.663; under G44A C49U C62A G67C, no more than 0.5.
As to A43C A45U C49G C61U, the yeast fitness is no more than 0.5.
Under A43C C55A stands 0.588; under A43C C55U, 0.721; under A43C C55G, 0.641.
The same measure for A43C A45G G48A G58A A65U: no more than 0.5; for A42G U59A: 0.939.
In the case of A42G U59C, the yeast fitness was 0.714.
As for A42U A45U, the yeast fitness is 1.09.
For the variant A42U A45G, the yeast fitness was 0.918.
Regarding A42U C62A A70C, the yeast fitness is 0.581.
As for A45C U59G, the yeast fitness turned out to be 0.713.
The same measure for G44C G50C U54G C61G U64C: no more than 0.5.
The same measure for A45C U64G: 0.654.
A43G G44A G56C C62U: the yeast fitness was no more than 0.5.
On to A45C U53A C60G, for which the yeast fitness stood at 0.536.
As to A45C A70C, the yeast fitness turned out to be 1.05.
A43G A45C G51A: the yeast fitness was no more than 0.5.
Turning to G44A U54C G56C, the yeast fitness is no more than 0.5.
Take A42U C46G G52C C62A: the yeast fitness was no more than 0.5.
In the case of A45C C49U G56A, the yeast fitness was found to be 0.856.
Consider A43G C60U C62U A70C, for which the yeast fitness is no more than 0.5.
With A43G U47A C49A, the yeast fitness came to 0.531.
With A45C A57C, the yeast fitness was determined as 0.573.
In the case of A45C A57U, the yeast fitness stood at 0.682.
Regarding A43C G48A A57C G68U, the yeast fitness was found to be 0.701.
Under A42U C55U stands 0.709.
In the case of A43U C46G U54A, the yeast fitness stood at 0.538.
Under A42U C61G A65U stands no more than 0.5; under A45C C61A, 0.797; under A45C C61U, 0.992.
Turning to A45C C46A C62A, the yeast fitness was determined as 0.603.
For the variant G44A A57U, the yeast fitness turned out to be 0.635.
Under A42U G50A C60G stands 0.614; under A43U G48A C62A C66G, 0.533.
Consider A42U C49G C55A, for which the yeast fitness was no more than 0.5.
Regarding A43G G48C C55G, the yeast fitness came out at 0.597.
On to A45C C46G G68A, for which the yeast fitness came out at 0.678.
For the variant A45C G48A, the yeast fitness was found to be 0.828.
Turning to A42U G68A, the yeast fitness amounted to 0.927.
On to A43C C62U A65U, for which the yeast fitness is 0.591.
For the variant A43G C55U C61U, the yeast fitness is 0.543.
As to G44A C46A, the yeast fitness was 0.835.
Regarding G44A C46G, the yeast fitness was 0.928.
The same measure for A45C C66G: 0.586; for A43U C61G: 0.716; for A43U C61U: 0.969.
G44A C60G: the yeast fitness was determined as 0.667.
Take A42U A43G G48C U53A A65U A70C: the yeast fitness was no more than 0.5.
For A43C G52A, the yeast fitness amounted to 0.887.
Under A43U A65G C66U stands 0.794.
On to A43U A45G, for which the yeast fitness is 0.852.
Consider A45C G52C, for which the yeast fitness was found to be 0.762.
For the variant A43U C62G C66A A69C, the yeast fitness was 0.67.
Turning to G44A C61G, the yeast fitness stood at 0.597.
Turning to A43G C61U A65U, the yeast fitness came to 0.567.
As for A42U A45U C49G U53A, the yeast fitness is no more than 0.5.
Turning to A42U G51A C60G G63A, the yeast fitness was no more than 0.5.
The same measure for A42U C46U A69C: 0.9; for A45C G67A: 0.814.
As to G44C G52A A69G, the yeast fitness was no more than 0.5.
As to A42U G67C, the yeast fitness came out at 0.69.
Turning to A42U G63A G68C A69C, the yeast fitness is no more than 0.5.
For G44A G56A U59A, the yeast fitness amounted to 0.575.
On to G44C C61A, for which the yeast fitness is 0.583.
Under G44A C55U G63A stands no more than 0.5.
Take A43G G56C A69U: the yeast fitness came to 0.683.
A42U G44C A65C: the yeast fitness is no more than 0.5.
G44A G51C: the yeast fitness was determined as 0.572.
Regarding A43G C49U, the yeast fitness turned out to be 0.9.
